Assay results from ChEMBL document CHEMBL4610116, “Salicylanilide Analog Minimizes Relapse of Clostridioides difficile Infection in Mice” (J Med Chem, 2020).
The source made the active and inactive calls. The rule behind the calls is not given here.

How the values were obtained:
[1] = system: Clostridioides difficile; assay: (§1) Suppression of relapse of Clostridioides difficile 630 infection in cefoperazone-treated C57BL/6J mouse model of recurrent Clostridioides difficile 630 infection assessed as reduction in microbial load (total vegetative cells plus spores) in cecal content at 5 mg/kg, po for 5 days from day 4 to 9 after infection with spores measured on day day 14; assay type: functional, organism-based
In short: (§2)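 Five-week-old C57BL/6J mice of both sexes given cefoperazone 0.5 mg/ml in drinking water for 5 days, then a 2-day washout. Oral challenge with C. difficile 630 spores on day 0. Oral gavage in 2-(hydroxypropyl)-cyclodextrin vehicle on days 4–9; n = 6 per group. Body weight recorded daily. Feces or cecal contents suspended 1:10 in PBS, serially diluted and plated on TCCFA, incubated anaerobically at 37°C for 24 h; results as CFU/g.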

[2] = Cmax in non-antibioticc-treated C57Bl/6J mouse at 0.3 mg/kg, iv and measured after 5 mins to 24 hrs by LC/MS-SRM analysis; assay type: ADME, organism-based; set-up: dose 0.3 mg/kg, route intravenous; settings: in vivo
In short: (§3)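 Non-antibiotic-treated C57Bl/6J mice given a single i.v. dose of 0.3 mg/kg; n = 3 per time point. Bled at 5, 10, 30 min and 1, 2, 4, 8, 24 h. Plasma mixed with 2 volumes acetonitrile containing internal standard, centrifuged, supernatant quantified by LC/MS-SRM.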

[3] = Half life in cefoperazone-treated C57Bl/6J mouse at 1 mg/kg, po dosed each day for 5 days by LC/MS-SRM analysis; assay type: ADME, organism-based; settings: in vivo
In short: (§4)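 C57Bl/6J mice pre-treated with cefoperazone 0.5 mg/mL in drinking water for 10 days, then a 2-day washout. Oral dose of 1 mg/kg given daily for 5 days. Bled at 5, 10, 30 min and 1, 2, 4, 10, 24 h after dosing on the first and final days; n = 3 per time point. Plasma mixed with 2 volumes acetonitrile containing internal standard, centrifuged, supernatant analysed by LC/MS-SRM.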

[4] = MRT in non-antibioticc-treated C57Bl/6J mouse at 0.3 mg/kg, iv and measured after 5 mins to 24 hrs by LC/MS-SRM analysis; assay type: ADME, organism-based; settings: in vivo; in short: as §3
[5] = Cmax in cecum of cefoperazone-treated C57Bl/6J mouse at 1 mg/kg, po dosed each day for 5 days and measured at 4 hrs post last dose by LC/MS-SRM analysis; assay type: ADME, organism-based, Caecum; set-up: dose 1 mg/kg, route oral
In short: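 Cefoperazone-pretreated mice (0.5 mg/mL in drinking water, 10 days; 2-day washout) dosed orally at 1 mg/kg daily for 5 days. On the final day, mice euthanized at 30 min, 4 h and 24 h post-dose and cecal contents collected. Samples homogenized in 4 volumes acetonitrile containing internal standard, centrifuged, supernatant analysed by LC/MS-SRM.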

[6] = Cmax in cefoperazone-treated C57Bl/6J mouse at 1 mg/kg, po dosed each day for 5 days by LC/MS-SRM analysis; assay type: ADME, organism-based; set-up: dose 1 mg/kg, route oral; settings: in vivo; in short: as §4
[7] = (§5) Effect on gut microbiota in cefoperazone-treated C57BL/6J mouse model of recurrent Clostridioides difficile 630 infection assessed as increase in abundance of phylum Firmicutes at 5 mg/kg, po for 5 days from day 4 to 9 after infection with spores measured on day day 14 by 16S rRNA Illumina sequencing analysis; assay type: ADME, organism-based; settings: in vivo, 120 h
In short: (§6)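 Recurrent CDI model in cefoperazone-treated C57BL/6J mice challenged with strain 630 and gavaged on days 4–9 (n = 6 per group). Cecal tissue snips collected at necropsy underwent 16S rRNA gene community sequencing on Illumina MiSeq.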

[8] = system: Clostridioides difficile; assay: as §1, with “toxin activity” for “microbial load (total vegetative cells plus spores)”; assay type: functional, organism-based
In short: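 Mice challenged with strain 630 spores after cefoperazone; drug given 5 mg/kg by gavage, days 4–9, vehicle hydroxypropyl-cyclodextrin. Cecal content at day 14 diluted 1:10 in PBS, filtered, then serially diluted to 10⁻⁶. Dilutions preincubated 40 min at room temperature with PBS or antitoxin, then added to Vero cells overnight at 37°C. Titer is the reciprocal of the highest dilution rounding 80% of cells.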

[9] = Instantaneous volume of distribution in non-antibioticc-treated C57Bl/6J mouse at 0.3 mg/kg, iv and measured after 5 mins to 24 hrs by LC/MS-SRM analysis; assay type: ADME, organism-based; settings: in vivo; in short: as §3
[10] = Clearance in non-antibioticc-treated C57Bl/6J mouse at 0.3 mg/kg, iv and measured after 5 mins to 24 hrs by LC/MS-SRM analysis; assay type: ADME, organism-based; settings: in vivo; in short: as §3
[11] = system: Clostridioides difficile; assay: (§7) Suppression of relapse of Clostridioides difficile 630 infection in cefoperazone-treated C57BL/6J mouse model of recurrent Clostridioides difficile 630 infection assessed as reduction in body weight loss at 5 mg/kg, po for 5 days from day 4 to 9 after infection with spores; assay type: functional, organism-based; in short: as §2
[12] = as §5, with “group-Ruminococcaceae” for “phylum Firmicutes”; assay type: ADME, organism-based; settings: in vivo, 120 h; in short: as §6
[13] = system: Clostridioides difficile; assay: as §7, with “group-Bacteroidaceae level” for “body weight loss”, “spores measured on day day 14” for “spores”; assay type: functional, organism-based; in short: as §6
[14] = system: Clostridioides difficile; assay: as §7, with “histopathological summary scores” for “body weight loss”, “spores measured on day day 14” for “spores”; assay type: functional, organism-based
In short: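 Recurrent CDI model in cefoperazone-treated C57BL/6J mice challenged with strain 630 and gavaged on days 4–9 (n = 6 per group). At necropsy on day 14, H&E-stained cecum and colon scored 0–4 each for edema, inflammatory cell infiltration and epithelial damage. Scoring done blinded by a veterinary pathologist.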

[15] = AUC in non-antibioticc-treated C57Bl/6J mouse at 0.3 mg/kg, iv and measured after 5 mins to 24 hrs by LC/MS-SRM analysis; assay type: ADME, organism-based; set-up: time upper 24 hr, time lower 0.083 hr, dose 0.3 mg/kg, route intravenous; settings: in vivo; in short: as §3
[16] = MRT in cefoperazone-treated C57Bl/6J mouse at 1 mg/kg, po dosed each day for 5 days by LC/MS-SRM analysis; assay type: ADME, organism-based; settings: in vivo; in short: as §4
[17] = Toxicity in sheep RBC assessed as induction of hemolysis at 0.625 to 80 uM incubated for 1 hr at 37 degC relative to control; assay type: cell-based, Ovis aries, Erythrocyte; settings: sheep red blood cells (erythrocytes), read-out: Activity
In short: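 Sheep erythrocytes washed three times in PBS pH 7.4. A 3% suspension mixed 1:1 with compound in PBS, final 0.625–80 µM, for 1 h at 37°C. Centrifuged at 500 × g and supernatant absorbance read at 540 nm. 1% Triton X-100 served as positive control and 1.6% DMSO in PBS as negative control.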

[18] = Volume of distribution at steady state in non-antibioticc-treated C57Bl/6J mouse at 0.3 mg/kg, iv and measured after 5 mins to 24 hrs by LC/MS-SRM analysis; assay type: ADME, organism-based; settings: in vivo; in short: as §3
[19] = system: Clostridioides difficile; assay: as §1, with “incidence of animals with” for “reduction in”, “load below the limit of detection” for “in cecal content”, “13 post drug cessation” for “day 14”; assay type: functional; in short: as §2
[20] = as §5, with “Lachnospiraceae” for “phylum Firmicutes”; assay type: ADME, organism-based; settings: in vivo, 120 h; in short: as §6
[21] = system: Clostridioides difficile; assay: as §1, with “spores)” for “spores) in cecal content”, “9” for “day 14”; assay type: functional, organism-based; in short: as §2

SMILES: O=C(Nc1cc(C(F)(F)F)c(Oc2ccc(Cl)cc2)c(C(F)(F)F)c1)c1cc(Cl)cc(Cl)c1O
- Activity [1]: Active
- Cmax [2]: 1630 nM
- half-life [3]: 10.7 h
- MRT [4]: 5.26 h
- Cmax [5]: 50000 nM
- Cmax [6]: 1780 nM
- Activity [7]: Non-Toxic
- Activity [8]: Active
- Vc [9]: 8.5 mL
- clearance [10]: 1 mL/min/kg
- Activity [11]: Active
- Activity [12]: Non-Toxic
- Activity [13]: Active
- Activity [14]: Active
- AUC [15]: 9.23 µM·h
- MRT [16]: 9.7 h
- hemolysis at 1 h, up to 80 µM [17]: < 2%
- Vdss [18]: 7.9 mL
- Activity [19]: 50%
- Activity [20]: Non-Toxic
- Activity [21]: Active
